The source of these data is PMC5069578 (Journal of Clinical Pharmacology, 2016).

Counter-ions that a name gives are not always drawn. Like-named read-outs stand apart in the source and are kept apart here.

In general, half-life refers to how long it takes for the measured level to halve. A high value points to slow loss. As a reminder, the AUC(0-t) is the area under the concentration-time curve up to a stated or last time point. High values mean more exposure, low ones less exposure. Usually Cmax stands for the maximum level reached in the sampled fluid or tissue. Usually Tmax stands for the time from dosing to the highest level.

For data set [1] the following is noted: ref Takeda, data on file; cited from earlier work.
The conditions of data set [2]: ref Takeda, data on file; cited from earlier work. This is another data set of the same source.
A short description of data set [3]: Safety and tolerability. It is filed as in vivo, human. The method, boiled down: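 Adverse events recorded throughout treatment and up to 30 days after last dose or start of subsequent antineoplastic therapy, graded by NCI CTCAE v4.03. Safety population comprised all patients given at least 1 dose of test compound (single 4-mg oral doses on days 1 and 15, fasted/fed crossover).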

Data set [4] is classed as in vivo, human. Particulars: for half-life / AUC(0-t) / Cmax / Tmax: human, plasma, 4 mg; for half-life: oral, Geometric mean (%CV) terminal half-life, N = 4; for AUC(0-t) / Cmax / Tmax: po, single 4-mg oral dose, n = 15; for AUC(0-t): Geometric mean AUC0-216 (%CV); for Cmax: Geometric mean Cmax (%CV); for Tmax: Median Tmax (range). In outline:
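Randomized 2-period, 2-sequence crossover: 4-mg immediate-release capsule on day 1 and day 15, either fasted (~10 h overnight) or fed (high-fat meal begun ≥30 min predose), alternating between periods; no food 4 h postdose. Plasma sampled predose to 216 h, LC-MS/MS (linear 0.5–500 ng/mL). Noncompartmental parameters; log AUC0-216 and Cmax by ANOVA (treatment, sequence, period fixed; patient-within-sequence random), back-transformed LS-mean ratios with 90% CIs.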

The conditions of data set [5]: cited from earlier work.
Data set [6] can be described thus: Biopharmaceutics Classification System. The data set is classed as physicochemical. Particulars: from solubility and permeability.
The conditions of data set [7]: under physiological conditions; cited from earlier work.
For data set [8] the following is noted: healthy volunteers and patients with advanced solid tumors; cited from earlier work.
[9] abbreviates: fed vs fasted, ANOVA on log-transformed values.

Consider `CC(C)C[C@H](NC(=O)CNC(=O)c1cc(Cl)ccc1Cl)B(O)O` [ixazomib], for which, in data set [1], the Permeability entry is given as “moderate”. For the same molecule, the Solubility result in data set [2] is given as “highly soluble”. Besides, the “On-study deaths considered related to ixazomib” value in data set [3] (3 on-study deaths) is “None”. In addition, in data set [3] (24 patients), the “Drug-related, reversible grade 1 peripheral neuropathy” value amounted to 1 case; the “Patients with TEAEs resulting in dose reduction” value was found to be 4%; the “Patients with any-grade drug-related TEAEs” value was determined as 83%; the “Patients with any-grade drug-related fatigue” value was found to be 25%. Also, in data set [3] (24 patients), the “Patients with any-grade drug-related nausea” value worked out at 50%, the “Patients with any-grade drug-related vomiting” value is recorded as 58%, the “Patients with at least 1 grade ≥3 TEAE” value was 54% and the “Patients with at least 1 grade ≥3 drug-related TEAE” value turned out to be 21%. In data set [3] (24 patients), the “Patients with drug-related serious AE” value was 8%, the “Patients with grade ≥3 drug-related anemia” value is on record as 8%, the “Patients with grade ≥3 drug-related dehydration” value is given as 4% and the “Patients with grade ≥3 drug-related fatigue” value amounted to 4%. In addition, in data set [3] (24 patients), the “Patients with grade ≥3 drug-related peripheral edema” value worked out at 4%, the “Patients with grade ≥3 drug-related vomiting” value was found to be 4% and the “Patients with vomiting leading to dose modification” value was determined as 8%. Also, in data set [3] (safety population N = 24), the “AE leading to discontinuation” value is reported as 7 (29) n (%), the “Any AE” value was 24 (100) n (%), the “Any drug-related AE” value was 20 (83) n (%) and the “Any drug-related grade ≥3 AE” value is 5 (21) n (%). Further, in data set [3] (safety population N = 24), the “Any drug-related serious AE” value is reported as 2 (8) n (%), the “Any grade ≥3 AE” value is reported as 13 (54) n (%), the “Any serious AE” value is 12 (50) n (%) and the “Any-grade drug-related AE: anemia” value was 4 (17) n (%). In data set [3] (safety population N = 24), the “Any-grade drug-related AE: asthenia” value was 2 (8) n (%), the “Any-grade drug-related AE: chills” value was 2 (8) n (%), the “Any-grade drug-related AE: constipation” value is recorded as 2 (8) n (%) and the “Any-grade drug-related AE: decreased appetite” value is on record as 3 (13) n (%). Also, in data set [3] (safety population N = 24), the “Any-grade drug-related AE: diarrhea” value is given as 3 (13) n (%), the “Any-grade drug-related AE: fatigue” value is listed as 6 (25) n (%), the “Any-grade drug-related AE: nausea” value is 12 (50) n (%) and the “Any-grade drug-related AE: thrombocytopenia” value is listed as 2 (8) n (%). Moreover, in data set [3] (safety population N = 24), the “Any-grade drug-related AE: vomiting” value is 14 (58) n (%), the “Any-grade drug-related AE: weight loss” value is 4 (17) n (%), the “Grade ≥3 drug-related AE: anemia” value is 2 (8) n (%) and the “Grade ≥3 drug-related AE: dehydration” value is 1 (4) n (%). For the same molecule, in data set [3] (safety population N = 24), the “Grade ≥3 drug-related AE: fatigue” value is 1 (4) n (%), the “Grade ≥3 drug-related AE: peripheral edema” value is given as 1 (4) n (%), the “Grade ≥3 drug-related AE: vomiting” value is listed as 1 (4) n (%) and the On-study deaths is 3 (13) n (%). In data set [3] (safety population N = 24, includes follicular rash, intermittent dark skin lesion, macular rash, maculopapular rash, pruritus), the “Any-grade drug-related AE: rash” value is recorded as 5 (21) n (%). In addition, the “Ratio of period 2 AUC to period 1 AUC (period effect)” value in data set [4] (ANOVA analysis, period 2 (day 15) vs period 1 (day 1)) turned out to be 2.21. Moreover, in data set [4] (fed vs fasted), the “Delay of median Tmax under fed conditions compared with fasted state” value is given as “approximately 3 hours”, the “Reduction in peak plasma concentration (Cmax)” value is 69% and the “Reduction in total systemic exposure (AUC)” value was found to be 28%. For the same molecule, in data set [4] (setting [9]), the “Least-squares geometric mean ratio (90%CI) of AUC0-216 (test/reference)” value is on record as 0.72 (0.58‐0.89) and the “Least-squares geometric mean ratio (90%CI) of Cmax (test/reference)” value was 0.31 (0.21‐0.45). Besides, the half-life in data set [4] (day 1, fasted) is 189 h. Further, the half-life in data set [4] (day 1, fed) is 198 h. In data set [4] (fasted (reference)), this molecule registered an AUC(0-t) of 1470 ng·h/mL and a Cmax of 77 ng/mL. In addition, in data set [4] (fed (test)), the AUC(0-t) is 999 ng·h/mL and the concentration peaked (Cmax) at 22.8 ng/mL. Also, the Tmax in data set [4] (fasted (reference), immediate-release capsule) is 1.02 h. The Tmax in data set [4] (fed (test, high-calorie high-fat meal)) worked out at 4 h. In data set [5] (226 adult cancer patients, immediate-release capsules, estimated), the Absolute oral bioavailability is 60%. In data set [5], the “Dose and time dependence of PK” value is “dose‐ and time‐independent PK”. In addition, the “Biopharmaceutics Classification System (BCS) class” value in data set [6] is “class 3”.
For `CC(C)C[C@H](NC(=O)CNC(=O)c1cc(Cl)ccc1Cl)B1OC(=O)C(CC(=O)O)(CC(=O)O)O1` [ixazomib citrate], the “Hydrolysis to the biologically active boronic acid, ixazomib” value in data set [7] is recorded as “rapid hydrolysis”.
With `CS(=O)(=O)CCNCc1ccc(-c2ccc3ncnc(Nc4ccc(OCc5cccc(F)c5)c(Cl)c4)c3c2)o1` [lapatinib], the “Change in bioavailability when administered with a high-fat breakfast” value in data set [8] is listed as “large increases”.
